Results reported in ChEMBL document CHEMBL3351742, “Novel quinazoline-urea analogues as modulators for Aβ-induced mitochondrial dysfunction: design, synthesis, and molecular docking study” (Eur J Med Chem, 2014).

Legend:
[1] = tested on: HT-22; experiment: Inhibition of beta-amyloid peptide-induced mitochondrial permeability transition pore opening in mouse HT22 cells assessed as increase in green/red fluorescence ratio at 5 uM pre-incubated for 10 mins before Abeta peptide addition by JC-1 assay; type: cell-based; design: scale not given: the % may be the effect or the level left
Summary of the method: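 HT-22 mouse hippocampal cells (DMEM, 10% FBS, 37 °C, 5% CO2), 30,000/well seeded a day ahead; loaded with 7.5 μM JC-1 (final) in phenol red-free Opti-MEM for 1 h 15 min at 37 °C, PBS-washed. Compound 5 μM for 10 min, then Aβ1–42 5 μM. Fluorescence read hourly for 3 h, red ex/em 530/580, green 485/530; green/red ratio change relative to Aβ alone (100%).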

[2] = Toxicity against mouse HT22 cells assessed as cell viability at 5 uM after 24 hrs by MTT assay; type: cell-based, HT-22; conditions: read-out: Activity
Summary of the method: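 HT-22 cells, 5000/well, given compound at 5 μM without Aβ, 24 h at 37 °C. MTT added for 2 h at 37 °C, formazan dissolved in 10% Triton X-100/isopropanol with 0.1 M HCl for 1 h at room temperature; absorbance at 570 nm, vehicle-control values subtracted to derive viability.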

Row | SMILES | Activity [1] [%] | viability at 24 h, 5 µM [2] [%]
1 | Cc1ccc(NC(=O)Nc2cc3ncncc3cc2OCc2ccccc2Cl)cc1 | 54.7 | –
2 | Cc1ccc(NC(=O)Nc2cc3ncncc3cc2OCc2ccccc2F)cc1 | 26.7 | 131
3 | O=C(Nc1ccc(Cl)c(Cl)c1)Nc1cc2ncncc2cc1OCc1ccc(Cl)cc1 | 91 | –
4 | Cc1ccc(NC(=O)Nc2cc3ncncc3cc2OCc2ccc(Cl)cc2)cc1 | 63 | –
5 | O=C(Nc1ccc(C(F)(F)F)cc1)Nc1cc2ncncc2cc1OCc1ccc(F)cc1 | 81 | –
6 | O=C(Nc1cc2ncncc2cc1OCc1ccccc1F)Nc1cccc2ccccc12 | 39.4 | 83
7 | O=C(Nc1cccc(F)c1)Nc1cc2ncncc2cc1OCc1ccc(Cl)cc1 | 29 | 100
8 | O=C(Nc1ccc(C(F)(F)F)cc1)Nc1cc2ncncc2cc1OCc1ccc(Cl)cc1 | 48 | –
9 | O=C(Nc1cccc(Cl)c1)Nc1cc2ncncc2cc1OCc1ccccc1F | 51.4 | –
10 | O=C(Nc1ccccc1F)Nc1cc2ncncc2cc1OCc1ccc(Cl)cc1 | 24 | 102
11 | O=C(Nc1ccc(Cl)c(Cl)c1)Nc1cc2ncncc2cc1OCc1ccccc1 | 73 | –
12 | O=C(Nc1cccc(Cl)c1)Nc1cc2ncncc2cc1OCc1ccc(F)cc1 | 67.9 | –
13 | O=C(Nc1cccc(F)c1)Nc1cc2ncncc2cc1OCc1cccc(F)c1 | 27 | 104
14 | O=C(Nc1cccc(Cl)c1)Nc1cc2ncncc2cc1OCc1ccc(Cl)cc1 | 64 | –
15 | O=C(Nc1ccccc1F)Nc1cc2ncncc2cc1OCc1ccc(F)cc1 | 80.3 | –
16 | O=C(Nc1cccc(F)c1)Nc1cc2ncncc2cc1OCc1ccccc1 | 38 | 100
17 | O=C(Nc1cc2ncncc2cc1OCc1ccccc1)Nc1cccc2ccccc12 | 76 | –
18 | O=C(Nc1ccccc1F)Nc1cc2ncncc2cc1OCc1ccccc1Cl | 31 | 101
19 | O=C(Nc1ccc(Cl)c(Cl)c1)Nc1cc2ncncc2cc1OCc1ccc(F)cc1 | 155 | –
20 | Cc1ccc(NC(=O)Nc2cc3ncncc3cc2OCc2ccccc2)cc1 | 154 | –
21 | O=C(Nc1ccc(C(F)(F)F)cc1)Nc1cc2ncncc2cc1OCc1ccccc1F | 68.6 | –
22 | O=C(Nc1cccc(F)c1)Nc1cc2ncncc2cc1OCc1ccccc1F | 56.9 | –
23 | O=C(Nc1cccc(F)c1)Nc1cc2ncncc2cc1OCc1ccc(F)cc1 | 61.5 | –
24 | Cc1ccc(NC(=O)Nc2cc3ncncc3cc2OCc2cccc(F)c2)cc1 | 81 | –
25 | Cc1ccc(NC(=O)Nc2cc3ncncc3cc2OCc2ccc(F)cc2)cc1 | 99.2 | –
